Test results published in ChEMBL document CHEMBL1130878 (Bioorg Med Chem Lett, 1998).

Legend:
[1] = molecular target: T1, Endothelin receptor type B (Sus scrofa, UniProt P35463); experiment: In vitro ability to inhibit specific [125I]ET1 binding to porcine kidney (inner medulla) membranes Endothelin B receptor
T1 sequence (P35463 whole entry): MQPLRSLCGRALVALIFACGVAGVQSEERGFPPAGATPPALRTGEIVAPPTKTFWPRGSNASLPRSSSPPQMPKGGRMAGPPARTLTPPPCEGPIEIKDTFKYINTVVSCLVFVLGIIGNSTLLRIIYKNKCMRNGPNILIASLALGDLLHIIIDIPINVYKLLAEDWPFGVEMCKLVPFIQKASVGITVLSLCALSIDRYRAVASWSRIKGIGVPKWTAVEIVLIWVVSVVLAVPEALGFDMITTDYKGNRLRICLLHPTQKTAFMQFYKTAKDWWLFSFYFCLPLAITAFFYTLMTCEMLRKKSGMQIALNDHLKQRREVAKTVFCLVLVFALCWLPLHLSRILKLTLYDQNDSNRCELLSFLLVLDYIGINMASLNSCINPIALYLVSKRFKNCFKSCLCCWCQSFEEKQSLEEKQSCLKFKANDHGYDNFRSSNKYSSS

Endothelin-1 receptor = molecular target: T2, Endothelin-1 receptor (Rattus norvegicus, UniProt P26684); experiment: In vitro ability to inhibit specific [125I]ET1 binding to rat aorta membranes Endothelin A receptor; type: tissue-based
T2 sequence (P26684 whole entry): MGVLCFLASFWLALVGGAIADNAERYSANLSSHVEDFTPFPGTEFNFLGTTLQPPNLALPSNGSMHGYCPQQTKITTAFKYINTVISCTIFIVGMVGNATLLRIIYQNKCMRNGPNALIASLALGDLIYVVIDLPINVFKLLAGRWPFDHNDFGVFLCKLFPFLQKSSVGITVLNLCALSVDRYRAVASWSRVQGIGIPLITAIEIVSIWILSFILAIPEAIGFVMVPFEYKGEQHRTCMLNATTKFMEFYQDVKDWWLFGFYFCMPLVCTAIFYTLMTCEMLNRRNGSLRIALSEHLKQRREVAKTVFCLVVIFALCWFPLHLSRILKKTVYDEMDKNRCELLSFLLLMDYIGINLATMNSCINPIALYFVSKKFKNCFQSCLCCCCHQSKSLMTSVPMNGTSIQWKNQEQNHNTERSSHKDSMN

Oryctolagus cuniculus = species: Oryctolagus cuniculus; experiment: Compound was evaluated for the functional assay performed by obtaining sarafotoxin 6c concentration-response curves [pA2(ETB)] in isolated rabbit jugularis vein
Rattus norvegicus = species: Rattus norvegicus; experiment: Compound was evaluated for the functional assay performed by obtaining ET-1 concentration-response curves [pA2(ETA)] in isolated rat aortic rings; conditions: Aorta, read-out: pA2 (converted)
Summary of the method: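 Functional ETA assay: ET-1 concentration-response curves in isolated rat aortic rings with the endothelium removed. Antagonism is expressed as pA2.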

SMILES | IC50 [1] [µM] | IC50 (Endothelin-1 receptor) [µM] | Kb (Oryctolagus cuniculus) [µM] | Kb (Rattus norvegicus) [µM]
COc1cc(C/C(C(=O)c2cc(OC)c(OC)c(OC)c2)=C(/C(=O)O)c2ccc3nsnc3c2)cc(OC)c1OC | 0.34 | 0.0037 |  | 
COc1ccccc1C(=O)/C(Cc1cc(OC)c(OC)c(OC)c1)=C(\C(=O)O)c1ccc2nsnc2c1 | 4.8 | 0.016 |  | 
COc1cc(C/C(C(=O)c2ccc3c(c2)CCO3)=C(/C(=O)O)c2ccc3nsnc3c2)cc(OC)c1OC | 0.46 | 0.028 |  | 
COc1cccc(C(=O)/C(Cc2cc(OC)c(OC)c(OC)c2)=C(\C(=O)O)c2ccc3nsnc3c2)c1 | 1.8 | 0.0046 |  | 
COc1ccc(C(=O)/C(Cc2ccc(OC)c(F)c2)=C(\C(=O)O)c2ccc3nsnc3c2)cc1 | 2.9 | 0.014 |  | 
CCCCN(CCCC)C(=O)CN1C[C@H](c2ccc3c(c2)OCO3)[C@@H](C(=O)O)[C@@H]1c1ccc(OC)cc1 |  |  | 0.794 | 0.00251
COc1cc(C/C(C(=O)c2ccc(OC(F)F)cc2)=C(/C(=O)O)c2ccc3nsnc3c2)cc(OC)c1OC | 1.9 | 0.16 |  | 
